Here are results for twelve compounds from ChEMBL document CHEMBL1122439 (J Med Chem, 1983).

The source made the active and inactive calls. The rule behind the calls is not given here.

The target in series [1] is Histamine H2 receptor (Cavia porcellus) (UniProt P47747). The series is described as follows: Evaluated in vitro for Histamine H2 receptor inhibition using the dimaprit stimulated chronotropic response of the guinea pig atrium; inact means inactive at 8 x 10 -8 M. Format: tissue-based. The conditions noted are these: Cardiac atrium, in the assay text read “8 x 10 -5 M” for “8 x 10 -8 M”. The method, boiled down: (§1)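 Isolated guinea pig atria; chronotropic response to rising concentrations of H2 agonist dimaprit (10⁻⁷–10⁻⁴ M) in presence of test agent; three to four atria per test concentration; -log K_I = log(ED50 dose ratio − 1) − log(drug dose).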

Series [2] has as its system Canis familiaris. The series is described as follows: % Inhibition of acid output in dogs at a dose of 5.0 mg/kg administered intravenously. Format: functional. The conditions noted are these: Canis lupus familiaris, route intravenous. The method, boiled down:
(§2)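 Dogs with chronic gastric fistula; gastric acid secretion evoked by maximal stimulating histamine dose (64 μg/kg, sc). Test agent given intravenously, or intragastrically via fistula for peroral dosing; percent inhibition of acid output recorded at the stated single dose.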

For series [3], the system named is Canis familiaris. The series is described as follows: % Inhibition of acid output in dogs at a dose of 10 mg/kg administered perorally. It counts as functional. The conditions noted are these: Canis lupus familiaris, route oral. The essentials: as §2
The subject of series [4] is Canis familiaris. Put plainly: Effective dose administarted intravenously required for 50 % inhibition of acid output in dogs; value may range from 0.01-0.02. Format: functional. The conditions noted are these: Canis lupus familiaris, iv.
In series [5] the test system is Canis familiaris. Put plainly: % Inhibition of acid output in dogs at a dose of 0.03 mg/kg administered intravenously. Format: functional. As to conditions: Canis lupus familiaris, route intravenous. The essentials: as §2
Another series concerns the target Histamine H2 receptor (Cavia porcellus, UniProt P47747). Put plainly: Evaluated in vitro for Histamine H2 receptor inhibition using the dimaprit stimulated chronotropic response of the guinea pig atrium. It counts as tissue-based, Cardiac atrium. The method, boiled down:
as §1

Series [6] in a line: pKa of urea component measured as proton lost reference pKa for the 3,4 diaminothiadiazole 1-oxide is ~11 in water. Format: physicochemical. As to conditions: buffer. The essentials:
(§3)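 Potentiometric titration in water with glass electrodes; heterocycle pKa taken as proton gained, urea-component pKa as proton lost; method upper limit pKa 11.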

Series [7] is described as follows: pKa of heterocyclic component measured as proton gained. Format: physicochemical. The method, boiled down:
as §3

In series [8] the test system is Canis familiaris. The series is described as follows: % Inhibition of acid output in dogs at a dose of 20 mg/kg administered perorally. Format: functional. The conditions noted are these: Canis lupus familiaris, route oral. The method, boiled down:
as §2

Series [9] deals with Canis familiaris. Put plainly: Effective dose administarted perorally required for 50 % inhibition of acid output in dogs. As to conditions: Canis lupus familiaris, po. It counts as functional.
The subject of series [10] is Canis familiaris. The series is described as follows: Effective dose administarted intravenously required for 50 % inhibition of acid output in dogs; value may range from 0.15-0.18. The conditions noted are these: Canis lupus familiaris, iv. Format: functional.
Series [11] concerns Canis familiaris. Put plainly: Effective dose administarted intravenously required for 50 % inhibition of acid output in dogs; Value may range from 0.01-0.03. As to conditions: Canis lupus familiaris, iv. It counts as functional.
For series [12], the system named is Canis familiaris. The series is described as follows: Effective dose administarted perorally required for 50 % inhibition of acid output in dogs; value may range from 0.7-10.9. It counts as functional. As to conditions: Canis lupus familiaris, po.
For series [13], the system named is Canis familiaris. Put plainly: Effective dose administarted intravenously required for 50 % inhibition of acid output in dogs; value may range from 0.01-0.08. Format: functional. The conditions noted are these: Canis lupus familiaris, iv.
The test system of series [14] is Canis familiaris. Put plainly: % Inhibition of acid output in dogs at a dose of 3.0 mg/kg administered intravenously. It counts as functional. The conditions noted are these: Canis lupus familiaris, route intravenous. The essentials: as §2

Histamine H2 receptor, sequence (P47747 whole entry): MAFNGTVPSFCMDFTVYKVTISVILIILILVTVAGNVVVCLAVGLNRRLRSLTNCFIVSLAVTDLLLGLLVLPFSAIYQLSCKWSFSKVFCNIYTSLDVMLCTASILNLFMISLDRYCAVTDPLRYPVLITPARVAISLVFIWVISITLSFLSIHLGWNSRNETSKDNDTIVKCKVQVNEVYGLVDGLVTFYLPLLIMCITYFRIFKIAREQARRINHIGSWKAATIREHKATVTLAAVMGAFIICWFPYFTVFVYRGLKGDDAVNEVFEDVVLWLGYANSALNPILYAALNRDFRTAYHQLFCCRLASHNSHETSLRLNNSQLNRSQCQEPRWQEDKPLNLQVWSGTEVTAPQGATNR
Histamine H2 receptor (Cavia porcellus), sequence (P47747 whole entry): as above

In general, inhibition in vivo refers to how much of the control response was suppressed. The low end stands for a weak effect, the high end for a strong effect. With `C/N=C(\NC#N)Nc1ccccc1-c1[nH]cnc1C`, the “-Log Ki” value in series [1] is “inactive”. This compound also yielded an inhibition in vivo at 5 mg/kg in the series with Canis familiaris [2] of 4%.
As usually defined, the ED50 is the dose that gives a 50% effect, or the effect in half of the subjects. The low end stands for greater potency, the high end for weaker potency. As usually defined, the Ki is the dissociation constant of the complex between target and ligand, obtained from inhibition or displacement. A low value points to tighter binding. `CNc1n[s+]([O-])nc1Nc1cccc(-c2csc(N=C(N)N)n2)c1` (configuration not stated) returned an inhibition in vivo at 10 mg/kg with Canis familiaris [3] of 21%. The compound also registered an ED50 in the series on Canis familiaris [4] of 0.017 mg/kg. The same compound gave an inhibition in vivo at 0.03 mg/kg in the series with Canis familiaris [5] of 85%. At Histamine H2 receptor, the Ki was 398 nM.
As usually defined, the pKa is the pH at which an ionisable group is half protonated. Turning to `CN/C(=C/[N+](=O)[O-])Nc1cccc(-c2csc(N=C(N)N)n2)c1`, in the series with Canis familiaris [3], at 10 mg/kg the inhibition in vivo was 70%. Moreover, the pKa was 9.2 in series [6] and 6 in series [7]. Besides, the inhibition in vivo at 0.03 mg/kg in the series on Canis familiaris [5] worked out at 59%. In addition, on Histamine H2 receptor, the Ki was 200 nM.
With `CN/C(=C\[N+](=O)[O-])Nc1cccc(-c2[nH]cnc2C)c1`, in the series with Canis familiaris [8], the inhibition in vivo at 20 mg/kg is 54%. Besides, affinity at Histamine H2 receptor was put at a Ki of 15800 nM. Further, the inhibition in vivo at 5 mg/kg with Canis familiaris [2] was 28%.
Consider `C/N=C(\NC#N)Nc1ccc(-c2[nH]cnc2C)cc1`, for which the “-Log Ki” value in series [1] was “inactive”. For the same compound, in the series on Canis familiaris [2], testing at 5 mg/kg gave an inhibition in vivo of 0%.
In the series on Canis familiaris [8], `Cc1[nH]cnc1-c1cccc(Nc2n[s+]([O-])nc2N)c1` (configuration not stated) yielded an inhibition in vivo at 20 mg/kg of 1%. For the same compound, the Ki on Histamine H2 receptor was 794 nM. Moreover, 5 mg/kg produced 5% inhibition in vivo in the series on Canis familiaris [2].
In turn, `CNC(=NC#N)Nc1cccc(-c2nc[nH]c2C)c1` had a Ki at Histamine H2 receptor of 39800 nM. The same compound gave an inhibition in vivo at 5 mg/kg in the series on Canis familiaris [2] of 48%.
For `CN/C(=N\CCSCc1nc[nH]c1C)NC#N` [CIMETIDINE], it took a dose of 2.86 mg/kg to reach the 50% effect level in the series on Canis familiaris [9] (ED50). In series [7], this compound displayed a pKa of 6.4.
Regarding `CNC(=NCCSCc1csc(N=C(N)N)n1)NC#N` [TIOTIDINE], the ED50 with Canis familiaris [9] came to 0.12 mg/kg; with Canis familiaris [10], 0.16 mg/kg. Besides, the pKa in [7] was 7.1.
`C/N=C(\NC#N)Nc1cccc(-c2csc(N=C(N)N)n2)c1` yielded an inhibition in vivo at 10 mg/kg in the series on Canis familiaris [3] of 73%. In addition, the ED50 stood at 0.02 mg/kg in the series with Canis familiaris [11] and 2.81 mg/kg with Canis familiaris [12]. In the series with Canis familiaris [5], this compound registered an inhibition in vivo at 0.03 mg/kg of 79%. The pKa in series [7] is 6.2. For the same compound, the Ki at Histamine H2 receptor was 316 nM.
In turn, `N=C(N)Nc1nc(-c2cccc(Nc3n[s+]([O-])nc3N)c2)cs1` (configuration not stated) displayed an inhibition in vivo at 10 mg/kg in the series on Canis familiaris [3] of 31%. The pKa in series [6] came to 8.9; in series [7] it was 6.2. In the series on Canis familiaris [5], this compound showed an inhibition in vivo at 0.03 mg/kg of 58%. Moreover, the affinity at Histamine H2 receptor corresponds to a Ki of 316 nM. In addition, in the series with Canis familiaris [13], the 50% effect level (ED50) was put at a dose of 0.02 mg/kg.
Take `CN/C(=C\[N+](=O)[O-])Nc1ccc(-c2csc(N=C(N)N)n2)cc1`: the pKa in series [6] worked out at 9.7; in [7] it was 6.2. The compound further returned an inhibition in vivo at 3 mg/kg with Canis familiaris [14] of 55%. Further, the Ki on Histamine H2 receptor was 31600 nM.
